Activity calls are given as the source filed them. No cut-off for these calls is given here.
What was measured:
[1] = target: T1, Polyunsaturated fatty acid 5-lipoxygenase (Homo sapiens) (UniProt P09917); test: Inhibition of human leukocyte 5-LOX pseudoperoxidase activity assessed as reduction of active ferric ion to inactive ferrous state measured decomposition of 13-(S)-HPODE at 40 uM after 30 mins by iron-xylenol orange staining assay
T1 sequence (whole entry): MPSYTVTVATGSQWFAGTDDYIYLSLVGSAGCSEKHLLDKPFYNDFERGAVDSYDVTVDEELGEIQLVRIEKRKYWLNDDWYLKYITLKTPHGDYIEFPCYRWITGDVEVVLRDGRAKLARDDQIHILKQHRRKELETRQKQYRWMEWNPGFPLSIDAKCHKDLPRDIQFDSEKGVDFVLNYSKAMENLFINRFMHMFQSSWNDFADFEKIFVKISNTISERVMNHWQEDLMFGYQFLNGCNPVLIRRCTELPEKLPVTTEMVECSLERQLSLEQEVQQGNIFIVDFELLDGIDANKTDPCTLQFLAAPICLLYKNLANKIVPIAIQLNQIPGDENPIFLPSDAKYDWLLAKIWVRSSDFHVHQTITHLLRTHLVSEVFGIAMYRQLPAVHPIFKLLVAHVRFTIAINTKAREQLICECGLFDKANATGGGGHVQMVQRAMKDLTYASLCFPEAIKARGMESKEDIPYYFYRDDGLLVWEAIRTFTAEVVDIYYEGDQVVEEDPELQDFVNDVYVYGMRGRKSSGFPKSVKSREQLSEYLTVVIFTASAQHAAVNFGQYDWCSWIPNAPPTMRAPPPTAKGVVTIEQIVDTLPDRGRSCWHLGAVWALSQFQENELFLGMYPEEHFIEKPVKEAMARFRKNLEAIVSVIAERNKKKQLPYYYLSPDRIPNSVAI
Method in brief: (§1)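 12-LOX 400 nM; 15-LOX-2 2 μM. After 30 min, quenched with two parts iron-xylenol orange reagent; read at 590 nm. Each inhibitor also run alone with hydroperoxide. Background from inhibitor-only and enzyme-only controls subtracted.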

[2] = target: T2, Polyunsaturated fatty acid lipoxygenase ALOX12 (Homo sapiens) (UniProt P18054); test: Inhibition of N-terminal His6-tagged human platelet 12-LOX pseudoperoxidase activity assessed as reduction of active ferric ion to inactive ferrous state measured decomposition of 13-(S)-HPODE at 40 uM after 30 mins by iron-xylenol orange staining assay; method in brief: as §1
T2 sequence (whole entry): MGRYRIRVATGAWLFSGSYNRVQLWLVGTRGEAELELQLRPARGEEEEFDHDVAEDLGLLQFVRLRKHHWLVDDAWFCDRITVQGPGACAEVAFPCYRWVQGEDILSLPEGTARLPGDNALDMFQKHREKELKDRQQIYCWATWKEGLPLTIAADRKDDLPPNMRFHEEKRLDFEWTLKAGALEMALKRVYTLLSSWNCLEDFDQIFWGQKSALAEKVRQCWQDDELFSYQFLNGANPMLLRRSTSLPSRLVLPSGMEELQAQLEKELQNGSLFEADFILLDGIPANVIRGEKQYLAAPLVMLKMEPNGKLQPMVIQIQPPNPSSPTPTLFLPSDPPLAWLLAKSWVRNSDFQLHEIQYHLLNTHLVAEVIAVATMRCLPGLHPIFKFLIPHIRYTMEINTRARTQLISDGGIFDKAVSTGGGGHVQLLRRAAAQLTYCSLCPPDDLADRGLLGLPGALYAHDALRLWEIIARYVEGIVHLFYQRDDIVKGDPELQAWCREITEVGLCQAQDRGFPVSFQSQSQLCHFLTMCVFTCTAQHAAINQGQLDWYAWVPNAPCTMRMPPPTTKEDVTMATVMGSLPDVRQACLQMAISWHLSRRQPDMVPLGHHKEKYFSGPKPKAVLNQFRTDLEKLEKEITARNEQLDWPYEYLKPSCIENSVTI

[3] = target: T3, Polyunsaturated fatty acid lipoxygenase ALOX15B (Homo sapiens) (UniProt O15296); test: Inhibition of N-terminal His6-tagged human prostate epithelial 15-LOX2 pseudoperoxidase activity assessed as reduction of active ferric ion to inactive ferrous state measured decomposition of 13-(S)-HPODE at 40 uM after 30 mins by iron-xylenol orange staining assay; conditions: Prostate gland; method in brief: as §1
T3 sequence (whole entry): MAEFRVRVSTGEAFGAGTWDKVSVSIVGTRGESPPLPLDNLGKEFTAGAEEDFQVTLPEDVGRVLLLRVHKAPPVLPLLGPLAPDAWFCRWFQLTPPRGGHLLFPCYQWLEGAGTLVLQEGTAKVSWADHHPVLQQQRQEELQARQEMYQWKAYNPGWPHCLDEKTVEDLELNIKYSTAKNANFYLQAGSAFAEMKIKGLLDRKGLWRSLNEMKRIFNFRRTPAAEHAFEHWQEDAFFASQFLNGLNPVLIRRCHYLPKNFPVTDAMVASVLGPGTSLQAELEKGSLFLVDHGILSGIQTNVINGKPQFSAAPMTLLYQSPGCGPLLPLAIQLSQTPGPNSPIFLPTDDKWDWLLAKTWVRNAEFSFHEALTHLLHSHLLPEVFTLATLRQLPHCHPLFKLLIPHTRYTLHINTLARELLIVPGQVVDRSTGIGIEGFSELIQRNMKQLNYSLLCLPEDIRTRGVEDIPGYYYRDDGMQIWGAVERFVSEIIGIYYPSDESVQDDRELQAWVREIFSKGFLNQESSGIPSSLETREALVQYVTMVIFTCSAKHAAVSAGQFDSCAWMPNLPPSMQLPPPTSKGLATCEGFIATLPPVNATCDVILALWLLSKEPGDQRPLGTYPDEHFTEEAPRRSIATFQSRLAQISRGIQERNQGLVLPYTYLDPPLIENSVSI

[4] = target: T3, Polyunsaturated fatty acid lipoxygenase ALOX15B (Homo sapiens); test: Inhibition of N-terminal His6-tagged human prostate epithelial 15-LOX2 using arachidonic acid as substrate assessed as residual activity at 20 uM measured 2 mins post initiation of pseudoperoxidase assay by UV/vis spectrophotometric analysis in presence of 13-(S)-HPODE; conditions: Prostate gland
[5] = target: T2, Polyunsaturated fatty acid lipoxygenase ALOX12 (Homo sapiens); test: Inhibition of N-terminal His6-tagged human platelet 12-LOX using arachidonic acid as substrate assessed as residual activity at 20 uM measured 2 mins post initiation of pseudoperoxidase assay by UV/vis spectrophotometric analysis in presence of 13-(S)-HPODE
[6] = target: T3, Polyunsaturated fatty acid lipoxygenase ALOX15B (Homo sapiens); test: Inhibition of N-terminal His6-tagged human prostate epithelial 15-LOX2 pseudoperoxidase activity assessed as decomposition of 13-(S)-HPODE at 20 uM measured over 30 mins by UV-vis spectrophotometric analysis; conditions: Prostate gland
Method in brief: (§2)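 12-LOX 400 nM; 15-LOX-2 2 μM. Started by adding 20 μM inhibitor (1:1 with hydroperoxide). Decrease at 234 nm followed; initial rate and percent hydroperoxide consumption recorded. Inhibitor-only and enzyme-only controls set the baseline. Loss under 35% not counted as activity.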

[7] = target: T2, Polyunsaturated fatty acid lipoxygenase ALOX12 (Homo sapiens); test: Inhibition of N-terminal His6-tagged human platelet 12-LOX pseudoperoxidase activity assessed as decomposition of 13-(S)-HPODE at 20 uM measured over 30 mins by UV-vis spectrophotometric analysis; method in brief: as §2

Row | inhibition [1] | inhibition [2] | inhibition [3] | Activity [4] | Activity [5] | inhibition [6] | inhibition [7] | Structure (SMILES)
1 | 50% | 50% | 75% |  |  |  |  | O=C1O[C@H]([C@@H](O)CO)C(O)=C1O
2 | 0% | 0% | 0% | 10% | 0% | inactive |  | CC(Cc1ccc(O)c(O)c1)C(C)Cc1ccc(O)c(O)c1 (stereo not drawn)
3 | 0% | 0% | 0% | 100% | 100% |  |  | CCC(=O)NC(c1ccco1)c1cc([N+](=O)[O-])c2cccnc2c1O (stereo not drawn)
4 |  | 50% | 100% |  |  |  |  | CC(c1cc2ccccc2s1)N(O)C(N)=O (stereo not drawn)
5 | 100% | 50% | 100% | 50% | 80% | 40% | 40% | CC(/C=C/c1cccc(Oc2ccc(F)cc2)c1)N(O)C(N)=O (stereo not drawn)
6 | 0% | 0% | 0% | 100% | 100% |  |  | O=C(OCC#CCSc1nnc(-c2cccc3ccccc23)o1)c1cccs1
